Columns and labels:
MDA-MB-231 = experiment: Inhibition of MDA-MB-231 cell proliferation (mean of two experiments); type: functional, cell-based, Homo sapiens
In short: (§1)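 Cells were seeded at 1500 per well and held 24 h at 37 °C. They were then exposed for 48 h to a range of compound concentrations in RPMI-1640 with 10% FBS at 37 °C and 5% CO2. Staining used 0.5 mg/mL methylene blue for 30 min at room temperature. Dye was dissolved in 3% aqueous HCl and absorbance read at 660 nm. EC50 values are means of at least two experiments.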

NCI-H460 = experiment: Inhibition of NCI-H460 cell proliferation (mean); type: functional, cell-based; details: Homo sapiens; in short: as §1
PC-3 = experiment: Inhibition of PC-3 cell proliferation (mean); type: functional, cell-based; details: Homo sapiens; in short: as §1
HCT-116 = experiment: Inhibition of HCT116 cell proliferation (mean); type: functional, cell-based; details: Homo sapiens; in short: as §1
T47D = experiment: Inhibition of T-47D cell proliferation (mean of two experiments); type: functional, cell-based; details: Homo sapiens; in short: as §1
Malme-3M = experiment: Inhibition of MALME-3M cell proliferation (mean); type: functional, cell-based; details: Homo sapiens; in short: as §1
A498 = experiment: Inhibition of A498 cell proliferation (mean); type: functional, cell-based; details: Homo sapiens; in short: as §1
DLD-1 = experiment: Inhibition of DLD-1 cell proliferation (mean); type: functional, cell-based; details: Homo sapiens; in short: as §1
Histone deacetylase 1 = Histone deacetylase 1 (Homo sapiens, UniProt Q13547); experiment: Inhibition of HDAC1
Histone deacetylase 1, sequence (Q13547 whole entry): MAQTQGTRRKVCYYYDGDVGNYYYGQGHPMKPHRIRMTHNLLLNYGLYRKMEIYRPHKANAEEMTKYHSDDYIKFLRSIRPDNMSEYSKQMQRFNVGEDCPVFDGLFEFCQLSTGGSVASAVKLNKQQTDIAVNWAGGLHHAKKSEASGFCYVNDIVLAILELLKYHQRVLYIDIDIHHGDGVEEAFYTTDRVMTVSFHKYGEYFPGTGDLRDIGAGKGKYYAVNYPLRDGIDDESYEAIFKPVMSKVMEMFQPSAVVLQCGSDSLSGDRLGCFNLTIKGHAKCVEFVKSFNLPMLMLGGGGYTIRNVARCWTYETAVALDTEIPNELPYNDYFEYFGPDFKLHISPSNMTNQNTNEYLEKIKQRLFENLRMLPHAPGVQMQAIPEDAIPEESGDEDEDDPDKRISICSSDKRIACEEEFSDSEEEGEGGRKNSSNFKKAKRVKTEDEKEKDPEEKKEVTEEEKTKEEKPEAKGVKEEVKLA

[1] = Stability (mean % remaining) in human plasma after incubation at 37 °C for 24h; type: ADME, cell-free; details: read-out: %R
In short: (§2)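 Compounds were incubated in human plasma with sampling at 0, 2, 4, 8 and 24 h. The percentage of intact compound remaining was measured at each point. Values are means of at least three experiments.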

[2] = Stability (mean % remaining) in human plasma after incubation at 37 °C for 0h; type: ADME; details: read-out: %R; in short: as §2
[3] = Stability (mean % remaining) in human plasma after incubation at 37 °C for 2h; type: ADME, cell-free; details: read-out: %R; in short: as §2
[4] = Stability (mean % remaining) in human plasma after incubation at 37 °C for 4h; type: ADME, cell-free; details: read-out: %R; in short: as §2
[5] = Stability (mean % remaining) in human plasma after incubation at 37 °C for 8h; type: ADME, cell-free; details: read-out: %R; in short: as §2

Row | Structure (SMILES) | EC50 (MDA-MB-231; Homo sapiens, MDA-MB-231) [µM] | EC50 (NCI-H460) [µM] | EC50 (PC-3) [µM] | EC50 (HCT-116) [nM] | EC50 (T47D) [µM] | EC50 (MDA-MB-231; mda-mb-231) [µM] | EC50 (DLD-1) [nM] | IC50 (Histone deacetylase 1) [nM] | remaining at 24 h [1] [%] | remaining at 0 h [2] [%] | remaining at 2 h [3] [%] | remaining at 4 h [4] [%] | remaining at 8 h [5] [%] | EC50 (Malme-3M) [µM] | EC50 (A498) [µM]
1 | O=C(CCCCCCSC(=O)C(Cc1ccccc1)Cc1ccccc1)Nc1nc(-c2ccccc2)cs1 | > 20 | > 20 |  |  |  |  |  |  |  |  |  |  |  |  | 
2 | CC(C(=O)SCCCCCCC(=O)Nc1nc(-c2ccccc2)cs1)c1ccccc1 (stereo unspecified) | > 20 | 3.2 | 37 | 23000 | > 100 | 27 | 86000 |  |  |  |  |  |  | 33 | 26
3 | O=C(CCCCCCS)Nc1nc(-c2ccccc2)cs1 | > 20 | 7.6 |  |  |  |  |  | 48 |  |  |  |  |  |  | 
4 | CC(C)C(=O)SCCCCCCC(=O)Nc1nc(-c2ccccc2)cs1 | 4.4 | 2.1 | 9.5 | 1300 | 8.3 |  | 2300 |  | 49 | 100 | 86 | 71 | 63 | 4.3 | 6.8
5 | COC(C(=O)SCCCCCCC(=O)Nc1nc(-c2ccccc2)cs1)c1ccccc1 (stereo unspecified) | > 20 | 11 |  |  |  |  |  |  |  |  |  |  |  |  | 

More lines, main results first:

Row | EC50 (MDA-MB-231; Homo sapiens, MDA-MB-231) [µM] | EC50 (NCI-H460) [µM] | EC50 (PC-3) [µM] | EC50 (HCT-116) [nM] | EC50 (T47D) [µM] | EC50 (MDA-MB-231; mda-mb-231) [µM] | EC50 (DLD-1) [nM] | IC50 (Histone deacetylase 1) [nM] | remaining at 24 h [1] [%] | remaining at 0 h [2] [%] | remaining at 2 h [3] [%] | remaining at 4 h [4] [%] | remaining at 8 h [5] [%] | Structure (SMILES) | EC50 (Malme-3M) [µM] | EC50 (A498) [µM]
6 | 3.1 | 3.2 | 9.9 | 750 |  |  |  |  |  |  |  |  |  | C[C@H](Cc1ccccc1)C(=O)SCCCCCCC(=O)Nc1nc(-c2ccccc2)cs1 |  | 
7 | 1.9 | 1.5 | 3.2 | 1200 | 4.3 |  | 1800 | > 100000 | 100 | 100 | 100 | 99 | 99 | CC(Cc1ccccc1)C(=O)SCCCCCCC(=O)Nc1nc(-c2ccccc2)cs1 (stereo unspecified) | 3 | 2.6
8 | 4 | 3 | 4.4 | 620 |  |  |  |  |  |  |  |  |  | C[C@@H](Cc1ccccc1)C(=O)SCCCCCCC(=O)Nc1nc(-c2ccccc2)cs1 |  | 
